Source: PubChem (several laboratories)
Hits are enriched below; roughly 2.9% of the tested compounds scored in any of these assays.
MEKK3 PB1 HTS = modulators of MEKK3-MEK5 PB1 binding, primary screen, biochemical, wildtype MEKK3, multiplex bead flow cytometry, Alexa488-MEK5; 1.4% of 290,000 active; binding response (% of control), % at 10 µM; Mitogen-activated protein kinase kinase kinase 3 (Homo sapiens), Q99759; bead-based flow cytometry, Alexa488-MEK5 binding to MEKK3; actives lie on both sides; 0 = blocked by unlabeled MEK5, 100 = vehicle;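 active means binding response more than 3 SD above or below the average of its plate-row segment, actives on both sides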;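 further: Alexa488 bead fluorescence after subtracting the streptavidin-only scavenger bead signal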
UBC13 inh = UBC13 polyubiquitin chain formation inhibitors, primary screen, biochemical, TR-FRET, uHTS; 0.47% of 330,000 active; inhibition, % at 20 µM; Ubiquitin-conjugating enzyme E2 N (Homo sapiens), P61088; in the data active means inhibition above about 45%, passing the limit was not always enough
MEKK2wt PB1 HTS = modulators of MEK5 binding to wildtype MEKK2, primary screen, biochemical, multiplex bead flow cytometry, Alexa488-MEK5. Mitogen-activated protein kinase kinase kinase 2 (Homo sapiens), Q9Y2U5. 1.1% of 290,000 active. AID 1531, 2009. Alexa488-MEK5 binding to MEKK2 WT; actives lie on both sides. binding response (% of control), % at 10 µM; in the data active means binding response below about 67% or above about 130%
Apaf-1 inh = inhibitors of human Apaf-1 apoptosome, primary screen, biochemical, DEVD-Rh110 fluorescence, uHTS; 0.71% of 330,000 active; inhibition, % at 20 µM; reconstituted apoptosome caspase-3 activity; AID 489030, 2010; active means inhibition of at least 40% at 20 µM;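 further: plate controls were DMSO wells for no effect and DEVD-CHO caspase inhibitor wells for full effect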
Target sequence (O14727 whole entry, looked up): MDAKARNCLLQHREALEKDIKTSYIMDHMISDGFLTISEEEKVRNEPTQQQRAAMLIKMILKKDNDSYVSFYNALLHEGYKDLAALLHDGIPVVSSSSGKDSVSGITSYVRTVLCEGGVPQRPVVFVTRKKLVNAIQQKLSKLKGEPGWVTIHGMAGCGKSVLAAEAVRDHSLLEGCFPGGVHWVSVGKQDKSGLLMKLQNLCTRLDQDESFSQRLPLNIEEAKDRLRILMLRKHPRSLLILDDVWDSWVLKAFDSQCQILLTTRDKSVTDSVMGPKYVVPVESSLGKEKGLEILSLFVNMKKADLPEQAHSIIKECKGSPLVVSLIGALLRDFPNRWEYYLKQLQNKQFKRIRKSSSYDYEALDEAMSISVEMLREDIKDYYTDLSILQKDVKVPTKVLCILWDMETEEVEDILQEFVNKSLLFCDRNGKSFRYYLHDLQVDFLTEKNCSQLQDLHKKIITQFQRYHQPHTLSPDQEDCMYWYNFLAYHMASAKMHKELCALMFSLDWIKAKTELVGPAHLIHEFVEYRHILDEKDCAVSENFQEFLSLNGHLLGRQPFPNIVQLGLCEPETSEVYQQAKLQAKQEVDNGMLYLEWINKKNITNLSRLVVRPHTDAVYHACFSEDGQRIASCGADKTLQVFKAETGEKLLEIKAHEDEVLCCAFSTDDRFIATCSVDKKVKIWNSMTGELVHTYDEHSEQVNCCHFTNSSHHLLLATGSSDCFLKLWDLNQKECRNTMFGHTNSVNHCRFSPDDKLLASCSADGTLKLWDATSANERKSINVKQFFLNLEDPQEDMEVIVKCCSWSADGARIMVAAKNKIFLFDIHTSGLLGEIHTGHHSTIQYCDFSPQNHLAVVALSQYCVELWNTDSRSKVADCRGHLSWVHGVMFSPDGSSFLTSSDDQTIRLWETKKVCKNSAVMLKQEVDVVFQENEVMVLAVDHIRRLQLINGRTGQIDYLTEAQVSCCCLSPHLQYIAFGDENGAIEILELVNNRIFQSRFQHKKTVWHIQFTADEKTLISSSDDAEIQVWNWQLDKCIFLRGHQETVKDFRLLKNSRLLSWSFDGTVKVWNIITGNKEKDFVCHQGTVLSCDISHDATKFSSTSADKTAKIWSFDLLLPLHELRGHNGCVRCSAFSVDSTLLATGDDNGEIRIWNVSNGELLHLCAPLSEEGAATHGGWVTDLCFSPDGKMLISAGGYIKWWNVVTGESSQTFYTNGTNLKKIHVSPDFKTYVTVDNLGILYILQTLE
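Material: cell-free apoptosome with Apaf-1, procaspase-3 and caspase-9; Buffer or medium: Hepes pH 7.5 with detergent and BSA; Reagent: cytochrome c trigger plus (Z-DEVD)2-Rh110 caspase-3 substrate; Times: compound with Apaf-1, dATP, procaspase-3 30 min, then 50 min reaction, room temperature; Technique: Rh110 fluorescence intensity.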
MEKK2mut PB1 HTS = MEK5 binding signal on mutant MEKK2 PB1, primary screen, biochemical, multiplex bead flow cytometry, Alexa488-MEK5; Alexa488-MEK5 binding to MEKK2 mutant; percent response, % at 10 µM; 0.35% of 290,000 active; in the data active means percent response above about 24%, passing the limit was not always enough
MEKK2wt confirm = modulators of MEK5 binding to wildtype MEKK2, confirmation, biochemical, single concentration, multiplex bead flow cytometry. Alexa488-MEK5 binding to MEKK2 WT; actives lie on both sides. 2.4% of 5,900 active. binding response (% of control), % at 10 µM. shares compounds with MEKK3 PB1 HTS. AID 1892, 2009; in the data active means binding response below about 16% or above about 210%; inactive means in between
MEKK2mut-MEK5 = mutant MEKK2 PB1-MEK5 binding signal retest – biochemical, single concentration, multiplex bead flow cytometry, confirmation. shares compounds with MEKK3 PB1 HTS. Alexa488-MEK5 binding to MEKK2 mutant. percent response, % at 10 µM. 2% of 5,900 active. AID 1893, 2009; in the data active means percent response mostly above about 71%, no sharp cut-off; inactive means mostly below about 38%;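 further: higher means compound restores mutant binding toward wildtype level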
MEKK3-MEK5 inh = MEKK3 wild-type PB1 binding to MEK5, inhibitors, confirmation, biochemical, bead multiplex flow cytometry, single concentration, wildtype | shares compounds with MEKK3 PB1 HTS | Alexa488-MEK5 binding to MEKK3; hits give low values | binding response (% of control), % at 10 µM | 1.8% of 5,900 active;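 active means binding response below 72% of control, or above a set upper limit, though filed actives all read lower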;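 further: 100% = DMSO only wells and 0% = binding blocked by excess unlabeled MEK5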
Casp3 counter = CASP3 inhibitor validation, counterassay for project on UBE2N polyubiquitination blockers, biochemical, one dose; shares compounds with UBC13 inh; Recombinant caspase-3, Caspase-Glo 3/7 luminescence, 60 min; inhibition, % at 20 µM; 4% of 1,400 active; AID 488856, 2010;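 active means mean inhibition across replicates above about 26%, limit read from the data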;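 further: plate controls were DMSO with caspase-3 for no effect and DMSO wells lacking enzyme for full effect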
UBC13 confirm = UBC13 polyubiquitination inhibitors, single-point retest, confirmation, biochemical, TR-FRET, single concentration. shares compounds with UBC13 inh. inhibition, % at 10 µM. AID 488859, 2010. 68% of 1,400 active; in the data active means inhibition above about 45%
Apaf-1 inh conf2 = Apaf-1 inhibitors, single-dose retest, confirmation, biochemical, fluorescence, DEVD-Rh110, 20 µM; shares compounds with Apaf-1 inh; reconstituted apoptosome, caspase-3 DEVD-Rh110 fluorescence; inhibition, % at 20 µM; 25% of 1,800 active;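 active means mean inhibition of at least 40% at 20 µM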;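 further: plate controls were DMSO wells for no effect and DEVD-CHO caspase inhibitor control wells for full effect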
Rh110 quench = Rh110 fluorescence interference by putative Apaf-1 inhibitors, confirmation, artefact control for Apaf-1 inhibitor project, biochemical, 20 µM; shares compounds with Apaf-1 inh; quenched caspase reaction; activation (fluorescence interference), % at 20 µM; 1,800 tested, under 10 active;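 active means signal rise of 40% or more at 20 µM, treated as a fluorescence artifact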
Apaf1 inh interf = fluorescence interference of Apaf-1 inhibitor hits, dose response, artefact control for Apaf-1 inhibitor project | 460 tested, under 10 active | IC50, µM | fluorescence interference counterscreen, Apaf-1 assay format | shares compounds with Apaf-1 inh; call rule not given here
* = called active by the depositor; nt = no result shown; ! = not active in a repeat; [ ] = remark or other dose.

SMILES	MEKK3 PB1 HTS	UBC13 inh	MEKK2wt PB1 HTS	Apaf-1 inh	MEKK2mut PB1 HTS	MEKK2wt confirm	MEKK2mut-MEK5	MEKK3-MEK5 inh	Casp3 counter	UBC13 confirm	Apaf-1 inh conf2	Rh110 quench	others
COC(=O)c1c(NC(=O)c2nc3ccccc3s2)sc2c1CC(C)(C)NC2(C)C	108	97*	210*	58*	69*	186	42	110	-3	87*	18	7
C=CCn1c(CNC(=O)c2ccccc2F)nnc1SCC(=O)NC(C)c1ccccc1 (centres undefined)	102	8	100	-3	0	nt	nt	nt	nt	nt	nt	nt
COc1ccc(NC(=O)c2ccc(-c3ccc(-c4noc(C)n4)cc3C)cc2)cc1N1CCN(C)CC1	nt	78*	nt	57*	nt	nt	nt	nt	-4	45	26	2
COc1cc(OC)c2c(-c3ccccc3)cc(=O)oc2c1C(CCN1CCCCC1)c1ccc(N(C)C)cc1 (centres undefined)	127	51*	183*	54*	20	154	34	104	-1	18	25	0
COc1ccc(CNC(=O)C[C@H]2C[C@H](C(=O)N(C(C)C)C(C)C)[C@@]3(C)c4[nH]c5ccc(Cl)cc5c4CCN3C2=O)cc1OC	nt	nt	nt	29	nt	nt	nt	nt	nt	nt	nt	nt
COc1ccc(/C=N/Nc2cc(C)nc3ccc(Br)cc23)cc1	106	61*	214*	55*	73*	245*	120*	107	4	85*	24	-1
CCN1CCN(Cc2ccc(NC(=O)c3cc(NC(=O)c4cc(C)on4)cc(OC)c3)cc2C(F)(F)F)CC1	113	52*	193*	33	30*	144	30	106	-3	26	nt	nt
CCN1/C(=C/c2ccc3cc(C)ccc3[n+]2CC)Sc2cc(C)c(C)cc21	44*[inhibitor]	16	37*	64*	13	33	-23	58*	nt	nt	60*	-19	Apaf1 inh interf=>100
CC1(C)CCC23CC[C@]4(C)C(OC2=O)(C3C1)[C@H]1O[C@H]1C1[C@@]2(C)CC[C@@H](O)C(C)(C)C2CC[C@]14C (some centres undefined)	101	nt	97	nt	2	nt	nt	nt	nt	nt	nt	nt
CNC(=O)c1cc(NC(=O)CCn2nc(-c3ccc(C)cc3)c3ccccc3c2=O)ccc1OC	97	0	94	-7	-4	nt	nt	nt	nt	nt	nt	nt
FC(F)(F)c1cc(CCN2CCNC[C@@H]2Cc2ccccc2)cc(C(F)(F)F)c1	113	64*	146*	57*	15	136	39	111	0	51*	21	8
Cc1cccc(C)c1OCCN1CCCC1	104	-2	108	-5	4	nt	nt	nt	nt	nt	nt	nt
COc1ccc(CNCCCC(=O)Nc2c(Cl)ccc(C)c2Cl)cc1OC	97	1	99	1	2	nt	nt	nt	nt	nt	nt	nt
CCC(C(=O)NC1CCCC1)N(Cc1ccc2c(c1)OCO2)C(=O)c1snc(C(N)=O)c1N (centres undefined)	88	26	98	2	-1	nt	nt	nt	nt	nt	nt	nt
Cc1nn(C(C)C(=O)NCCCc2ccccc2)c(=O)c2nn(-c3ccccc3)c(C)c12 (centres undefined)	103	3	106	6	3	nt	nt	nt	nt	nt	nt	nt
COc1ccc(N2CCN(S(=O)(=O)c3cc(C)ccc3OC)CC2)cc1	105	3	106	4	6	nt	nt	nt	nt	nt	nt	nt
Cc1ccc(C(=O)N[C@@H](C)CN2C3=NC[C@H](C(C)C)N3C[C@H]2Cc2ccc(O)cc2)cc1Br	105	42	128	15	21	nt	nt	nt	nt	nt	nt	nt
O=C(OCC#CCSc1nnc(-c2cccc3ccccc23)o1)c1ccco1	99	0	95	20	-3	nt	nt	nt	nt	nt	nt	nt
COc1ccc(C(CCN2CCCCC2)c2c(OC)cc(OC)c3c(-c4ccccc4)cc(=O)oc23)cc1 (centres undefined)	106	68*	182*	55*	26*	153	22	106	-4	37	27	6
COCCCn1c(C)cc(C(=O)COC(=O)C23CC4CC(CC(O)(C4)C2)C3)c1C	nt	4	nt	-7	nt	nt	nt	nt	nt	nt	nt	nt
CC(=O)c1c(C)[nH]c(C(=O)CN2C(=O)NC(CCc3ccccc3)C2=O)c1C (centres undefined)	96	6	96	-11	-3	nt	nt	nt	nt	nt	nt	nt
C=CC(=O)Nc1ccc(N(C)c2ccnc(Nc3ccc(N4CCN(C)CC4)cc3)n2)cc1	nt	85*	nt	62*	nt	nt	nt	nt	2	77*	25	6
C#CCOCCOCCOCCNc1nc(N2CCN(C(=O)CCCCCCCCCCNC(=O)Cn3cc(CCCCCN)nn3)CC2)nc(N2CCN(C(=O)CCCCCCCCCCNC(=O)[C@H]([C@@H](C)CC)n3cc(CCCCCN)nn3)CC2)n1	nt	124*	nt	74*	nt	nt	nt	nt	-2	123*	58*	5	Apaf1 inh interf=>100
O=C1CCNc2ccc(-c3ccccc3)cc21	92	-2	95	26	-1	nt	nt	nt	nt	nt	nt	nt
CCOC(=O)c1c(-c2ccc(-c3ccccc3)cc2)csc1NC(=O)CNCCN(C)C	117	79*	286*	42*	69*	238*	141*	115	-4	85*	47*	5	Apaf1 inh interf=>100
